{"source": "ChEMBL document CHEMBL3271970", "about": "“Radiopharmaceuticals. 16. Halogenated dopamine analogs. Synthesis and radiolabeling of 6-iododopamine and tissue distribution studies in animals” (J Med Chem, 1976)", "key": {"Adrenal medulla [1]": {"system": "Adrenal medulla", "assay": "Biodistribution in adrenal medulla of rat assessed per organ at 3.6 x 10^-8 mol, iv measured after 2 hrs", "format": "ADME, organism-based", "conditions": "in vivo", "in_short": "(§1)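 [131I]-6-iododopamine in water or saline, used within 30 min of preparation. Injected iv at 3.6 × 10^-8 mol/rat. Rats killed by ether overdose at 5, 30 or 60 min, or at 2, 4 or 24 h. Tissue radioactivity expressed as % dose/organ, mean ± SD of four rats.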"}, "[2]": {"assay": "Biodistribution in adrenal medulla of mongrel dog assessed per organ at 1.29 x 10^-6 mol, iv measured after 24 hrs", "format": "ADME, organism-based, Canis lupus familiaris", "conditions": "in vivo", "in_short": "(§2)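 Radioiodinated ([123I] or [131I]) 6-iododopamine in water or saline, used within 30 min of preparation. Given iv at 1.29 × 10^-6 mol/dog; one dog per time point, killed at 2 or 24 h. Large organs counted as three samples and averaged; adrenals and thyroid taken intact and counted. Expressed as % dose/organ.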"}, "Kidney [3]": {"system": "Kidney", "assay": "Biodistribution in kidney of mouse assessed per organ at 8 to 11 x 10^-8 mol, iv measured after 30 mins", "format": "ADME, organism-based", "conditions": "in vivo, 0.5 h", "in_short": "(§3)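 [131I]- or [123I]-6-iododopamine in water or saline, used within 30 min of preparation. Injected iv at 8-11 × 10^-8 mol/mouse. Mice killed by ether overdose at 5-240 min; 3-10 mice per time point. Tissue radioactivity expressed as % dose/organ ± SD.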"}, "Mus musculus [4]": {"system": "Mus musculus", "assay": "Biodistribution in thyroid gland of mouse assessed per organ at 8 to 11 x 10^-8 mol, iv measured after 60 mins", "format": "ADME, organism-based", "conditions": "in vivo, 1 h", "in_short": "(§4)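 Tracer labelled with either 123I or 131I, in water or saline, used within 30 min of preparation. Mice dosed iv at 8-11 × 10^-8 mol/mouse and killed by ether overdose. Organs counted as % dose/organ ± SD, n = 3-10 mice per time point.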"}, "Kidney [5]": {"system": "Kidney", "assay": "Biodistribution in kidney of mouse assessed per organ at 8 to 11 x 10^-8 mol, iv measured after 60 mins", "format": "ADME, organism-based", "conditions": "in vivo, 1 h", "in_short": "as §3"}, "Mus musculus [6]": {"system": "Mus musculus", "assay": "Biodistribution in adrenal gland of mouse assessed per organ at 8 to 11 x 10^-8 mol, iv measured after 30 mins", "format": "ADME, organism-based", "conditions": "in vivo, 0.5 h", "in_short": "as §3"}, "Blood [7]": {"system": "Blood", "assay": "Biodistribution in blood of rat at 3.6 x 10^-8 mol, iv measured after 4 hrs", "format": "ADME, organism-based", "conditions": "in vivo", "in_short": "(§5)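 [131I]-6-iododopamine in water or saline, used within 30 min of preparation. Injected iv at 3.6 × 10^-8 mol/rat. Rats killed by ether overdose at 5 min to 24 h. Blood radioactivity expressed as % dose/g, mean ± SD of four rats.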"}, "Liver [8]": {"system": "Liver", "assay": "Biodistribution in liver of rat assessed per organ at 3.6 x 10^-8 mol, iv measured after 30 mins", "format": "ADME, organism-based", "conditions": "in vivo, 0.5 h", "in_short": "(§6)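 [131I]-labelled tracer in water or saline, injected within 30 min of preparation. Rats given 3.6 × 10^-8 mol/rat iv, killed by ether overdose at each time point. Organs excised and radioactivity counted as % dose/organ, mean ± SD of four rats.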"}, "Mus musculus [9]": {"system": "Mus musculus", "assay": "Biodistribution in adrenal gland of mouse assessed per organ at 8 to 11 x 10^-8 mol, iv measured after 120 mins", "format": "ADME, organism-based", "conditions": "in vivo, 2 h", "in_short": "as §3"}, "Liver [10]": {"system": "Liver", "assay": "Biodistribution in liver of mongrel dog assessed per organ at 1.29 x 10^-6 mol, iv measured after 2 hrs", "format": "ADME, organism-based, Canis lupus familiaris", "conditions": "in vivo", "in_short": "as §2"}, "Liver [11]": {"system": "Liver", "assay": "Biodistribution in liver of mouse assessed per organ at 8 to 11 x 10^-8 mol, iv measured after 60 mins", "format": "ADME, organism-based", "conditions": "in vivo, 1 h", "in_short": "as §3"}, "Kidney [12]": {"system": "Kidney", "assay": "Biodistribution in kidney of rat assessed per organ at 3.6 x 10^-8 mol, iv measured after 30 mins", "format": "ADME, organism-based", "conditions": "in vivo, 0.5 h", "in_short": "as §1"}, "Kidney [13]": {"system": "Kidney", "assay": "Biodistribution in kidney of rat assessed per organ at 3.6 x 10^-8 mol, iv measured after 24 hrs", "format": "ADME, organism-based", "conditions": "in vivo", "in_short": "as §1"}, "[14]": {"assay": "Biodistribution in adrenal cortex of mongrel dog assessed per organ at 1.29 x 10^-6 mol, iv measured after 2 hrs", "format": "ADME, organism-based, Canis lupus familiaris", "conditions": "in vivo", "in_short": "as §2"}, "Adrenal medulla [15]": {"system": "Adrenal medulla", "assay": "Biodistribution in adrenal medulla of rat assessed per organ at 3.6 x 10^-8 mol, iv measured after 30 mins", "format": "ADME, organism-based", "conditions": "in vivo, 0.5 h", "in_short": "as §1"}, "Liver [16]": {"system": "Liver", "assay": "Biodistribution in liver of rat assessed per organ at 3.6 x 10^-8 mol, iv measured after 4 hrs", "format": "ADME, organism-based", "conditions": "in vivo", "in_short": "as §6"}, "[17]": {"assay": "Biodistribution in thyroid gland of mongrel dog assessed per organ at 1.29 x 10^-6 mol, iv measured after 24 hrs", "format": "ADME, organism-based, Canis lupus familiaris", "conditions": "in vivo", "in_short": "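Radioiodine-labelled tracer given at 1.29 × 10^-6 mol/dog. One dog per time point, killed at 2 or 24 h. Thyroids and other small organs were taken intact and counted. Large organs were sampled three times and averaged. Result given as % dose/organ.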"}, "Mus musculus [18]": {"system": "Mus musculus", "assay": "Biodistribution in thyroid gland of mouse assessed per organ at 8 to 11 x 10^-8 mol, iv measured after 240 mins", "format": "ADME, organism-based", "conditions": "in vivo, 4 h", "in_short": "as §4"}, "Kidney [19]": {"system": "Kidney", "assay": "Biodistribution in kidney of mouse assessed per organ at 8 to 11 x 10^-8 mol, iv measured after 5 mins", "format": "ADME, organism-based", "conditions": "in vivo", "in_short": "as §3"}, "Mus musculus [20]": {"system": "Mus musculus", "assay": "Biodistribution in thyroid gland of mouse assessed per organ at 8 to 11 x 10^-8 mol, iv measured after 120 mins", "format": "ADME, organism-based", "conditions": "in vivo, 2 h", "in_short": "as §4"}, "Rattus norvegicus [21]": {"system": "Rattus norvegicus", "assay": "Biodistribution in thyroid gland of rat assessed per organ at 3.6 x 10^-8 mol, iv measured after 4 hrs", "format": "ADME, organism-based", "conditions": "in vivo", "in_short": "as §6"}, "Blood [22]": {"system": "Blood", "assay": "Biodistribution in blood of rat at 3.6 x 10^-8 mol, iv measured after 30 mins", "format": "ADME, organism-based", "conditions": "in vivo, 0.5 h", "in_short": "as §5"}, "Liver [23]": {"system": "Liver", "assay": "Biodistribution in liver of mongrel dog assessed per organ at 1.29 x 10^-6 mol, iv measured after 24 hrs", "format": "ADME, organism-based, Canis lupus familiaris", "conditions": "in vivo", "in_short": "as §2"}, "[24]": {"assay": "Biodistribution in adrenal medulla of mongrel dog assessed per organ at 1.29 x 10^-6 mol, iv measured after 2 hrs", "format": "ADME, organism-based, Canis lupus familiaris", "conditions": "in vivo", "in_short": "as §2"}, "Liver [25]": {"system": "Liver", "assay": "Biodistribution in liver of rat assessed per organ at 3.6 x 10^-8 mol, iv measured after 24 hrs", "format": "ADME, organism-based", "conditions": "in vivo", "in_short": "as §6"}, "Mus musculus [26]": {"system": "Mus musculus", "assay": "Biodistribution in adrenal gland of mouse assessed per organ at 8 to 11 x 10^-8 mol, iv measured after 5 mins", "format": "ADME, organism-based", "conditions": "in vivo", "in_short": "as §3"}, "Rattus norvegicus [27]": {"system": "Rattus norvegicus", "assay": "Biodistribution in adrenal cortex of rat assessed per organ at 3.6 x 10^-8 mol, iv measured after 5 mins", "format": "ADME, organism-based", "conditions": "in vivo", "in_short": "as §1"}, "Rattus norvegicus [28]": {"system": "Rattus norvegicus", "assay": "Biodistribution in thyroid gland of rat assessed per organ at 3.6 x 10^-8 mol, iv measured after 2 hrs", "format": "ADME, organism-based", "conditions": "in vivo", "in_short": "as §6"}, "Kidney [29]": {"system": "Kidney", "assay": "Biodistribution in kidney of rat assessed per organ at 3.6 x 10^-8 mol, iv measured after 5 mins", "format": "ADME, organism-based", "conditions": "in vivo", "in_short": "as §1"}, "Liver [30]": {"system": "Liver", "assay": "Biodistribution in liver of mouse assessed per organ at 8 to 11 x 10^-8 mol, iv measured after 30 mins", "format": "ADME, organism-based", "conditions": "in vivo, 0.5 h", "in_short": "as §3"}, "Rattus norvegicus [31]": {"system": "Rattus norvegicus", "assay": "Biodistribution in thyroid gland of rat assessed per organ at 3.6 x 10^-8 mol, iv measured after 24 hrs", "format": "ADME, organism-based", "conditions": "in vivo", "in_short": "as §6"}, "Kidney [32]": {"system": "Kidney", "assay": "Biodistribution in kidney of rat assessed per organ at 3.6 x 10^-8 mol, iv measured after 4 hrs", "format": "ADME, organism-based", "conditions": "in vivo", "in_short": "as §1"}, "Blood [33]": {"system": "Blood", "assay": "Biodistribution in blood of rat at 3.6 x 10^-8 mol, iv measured after 24 hrs", "format": "ADME, organism-based", "conditions": "in vivo", "in_short": "as §5"}}}
{"smiles": "Br.NCCc1cc(O)c(O)cc1[131I]", "values": [{"measurement": "Drug uptake", "setting": "Adrenal medulla [1]", "result": 0.0035, "unit": "%ID"}, {"measurement": "Drug uptake", "setting": "[2]", "result": 0.0021, "unit": "%ID"}, {"measurement": "Drug uptake", "setting": "Kidney [3]", "result": 1.69, "unit": "%ID"}, {"measurement": "Drug uptake", "setting": "Mus musculus [4]", "result": 0.066, "unit": "%ID"}, {"measurement": "Drug uptake", "setting": "Kidney [5]", "result": 1, "unit": "%ID"}, {"measurement": "Drug uptake", "setting": "Mus musculus [6]", "result": 0.014, "unit": "%ID"}, {"measurement": "Drug uptake", "setting": "Blood [7]", "result": 0.055, "unit": "%ID"}, {"measurement": "Drug uptake", "setting": "Liver [8]", "result": 2.36, "unit": "%ID"}, {"measurement": "Drug uptake", "setting": "Mus musculus [9]", "result": 0.02, "unit": "%ID"}, {"measurement": "Drug uptake", "setting": "Liver [10]", "result": 2.24, "unit": "%ID"}, {"measurement": "Drug uptake", "setting": "Liver [11]", "result": 1.04, "unit": "%ID"}, {"measurement": "Drug uptake", "setting": "Kidney [12]", "result": 2.37, "unit": "%ID"}, {"measurement": "Drug uptake", "setting": "Kidney [13]", "result": 0.024, "unit": "%ID"}, {"measurement": "Drug uptake", "setting": "[14]", "result": 0.0092, "unit": "%ID"}, {"measurement": "Drug uptake", "setting": "Adrenal medulla [15]", "result": 0.0138, "unit": "%ID"}, {"measurement": "Drug uptake", "setting": "Liver [16]", "result": 0.265, "unit": "%ID"}, {"measurement": "Drug uptake", "setting": "[17]", "result": 0.48, "unit": "%ID"}, {"measurement": "Drug uptake", "setting": "Mus musculus [18]", "result": 0.158, "unit": "%ID"}, {"measurement": "Drug uptake", "setting": "Kidney [19]", "result": 8.03, "unit": "%ID"}, {"measurement": "Drug uptake", "setting": "Mus musculus [20]", "result": 0.176, "unit": "%ID"}, {"measurement": "Drug uptake", "setting": "Rattus norvegicus [21]", "result": 0.251, "unit": "%ID"}, {"measurement": "Drug uptake", "setting": "Blood [22]", "result": 0.48, "unit": "%ID"}, {"measurement": "Drug uptake", "setting": "Liver [23]", "result": 0.48, "unit": "%ID"}, {"measurement": "Drug uptake", "setting": "[24]", "result": 0.0062, "unit": "%ID"}, {"measurement": "Drug uptake", "setting": "Liver [25]", "result": 0.072, "unit": "%ID"}, {"measurement": "Drug uptake", "setting": "Mus musculus [26]", "result": 0.03, "unit": "%ID"}, {"measurement": "Drug uptake", "setting": "Rattus norvegicus [27]", "result": 0.0098, "unit": "%ID"}, {"measurement": "Drug uptake", "setting": "Rattus norvegicus [28]", "result": 0.183, "unit": "%ID"}, {"measurement": "Drug uptake", "setting": "Kidney [29]", "result": 3.55, "unit": "%ID"}, {"measurement": "Drug uptake", "setting": "Liver [30]", "result": 2.4, "unit": "%ID"}, {"measurement": "Drug uptake", "setting": "Rattus norvegicus [31]", "result": 0.65, "unit": "%ID"}, {"measurement": "Drug uptake", "setting": "Kidney [32]", "result": 0.194, "unit": "%ID"}, {"measurement": "Drug uptake", "setting": "Blood [33]", "result": 0.0062, "unit": "%ID"}]}
